Source: PubChem
H69AR inhibit: proliferation blockers of H69AR lung cancer cells, primary screen, cell-based, human, 86K library | H69AR lung tumor viability, ATP luminescence, 72 h; hits give low values | hit rate 6% among 85,000 | viability, % at 10 µM | AID 598, 2007;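 active = viability at or below 40%; inactive = viability above 40%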;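 also: multidrug resistant small cell line overexpressing MRP-1 efflux transporter; 100% = mean luminescence of untreated control wells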
PTEN del growth: growth suppression of PTEN-null HCT116, primary screen, cell-based, CellTiter-Glo; HCT116 PTEN-null viability, 60 h; hits give low values; hit rate 1.2% among 140,000; viability, % at 10 µM;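 active = viability at or below a set limit, 4 SD under the median of all tested compounds, cut at about 3.7% in these data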;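 also: PTEN knockout HCT116 line with beta catenin targeted HCT116 as companion control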
bCat KO growth: primary screen for growth suppressors in beta-catenin knockout HCT116 cells (colon tumor, human) | HCT116 beta-catenin knockout viability, CellTiter-Glo, 60 h; hits give low values | viability, % at 10 µM | hit rate 1.5% among 140,000 | AID 818, 2007;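 active = viability at or under a set limit, the compound median less 4 SD, cut at about 6% in these data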;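 also: 0% = Hyamine 1622 control at 20 µM and 100% = untreated cell control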
HUVEC inhibit: inhibitors of HUVEC proliferation, primary screen, cell-based, 384-well | AID 648, 2007 | hit rate 1.1% among 86,000 | viability, % at 10 µM (by protocol) | CellTiter-Glo luminescence, 72 h; hits give low values;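 active = viability at or below 30%; inactive = viability above 30%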;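 also: 100% = median luminescence of DMSO-only cell control wells on each plate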
Lung fibro prol: antiproliferative effect on LL 47 fibroblasts – human, LL 47 cells, CellTiter-Glo luminescence, primary screen. AID 719, 2007. viability, % at 10 µM. LL 47 human lung fibroblast viability, ATP luminescence; hits give low values. hit rate 1.1% among 85,000;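 active = viability at or below 50% in the single dose screen; inactive = viability above 50%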;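 also: compound exposure lasted 72 h before the ATP readout; 100% = median luminescence of untreated cell-only wells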
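Assay system: human lung fibroblast line LL 47, low passage. Input: 1,150 fibroblasts seeded per well. Times: overnight cell rest, 72 h compound treatment at 37 °C. Evaluation: % viability of median cell-only signal. Technique: luminescent ATP detection, CellTiter-Glo. Control set: cell-only wells, no compound.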
Starred values were filed as active, the others as inactive; · = no result shown. This excerpt belongs to a sample that is enriched for hits.

SMILES	H69AR inhibit	PTEN del growth	bCat KO growth	HUVEC inhibit	Lung fibro prol
O=C(NC1CCCCC1)N1CCN(c2ncccn2)CC1	98	109	97	96	100
Cc1cc(NC(=O)C2CCCC2)nc2c1c(=O)oc1ccccc12	37*	77	82	72	108
N#C/C(=C(\O)Cc1ccccc1)c1nc2ccccc2[nH]1	15*	7	7	72	95
O=C(Nc1ccc2c(c1)OCCO2)NC1(C(F)(F)F)Oc2ccccc2O1	40	66	74	75	93
COc1ccc(CCNC(=O)CCc2ccc(S(=O)(=O)NCC(C)C)cc2)cc1	·	87	94	·	·
CCOC(=O)C1(N(CC)CC)Sc2cc(C)ccc2NC1=O (centres undefined)	15*	26	24	74	55
O=C(Nc1ccccc1)N1CCN(Cc2ccc3c(c2)OCO3)CC1	94	86	92	98	94
CCOC(=O)N1CCN(S(=O)(=O)c2ccc(C(=O)Nc3nc4ccccc4s3)cc2)CC1	13*	73	68	68	84
O=C(Nc1ccc(-c2noc(-c3cccs3)n2)cc1)c1cccnc1	10*	73	78	52	101
COC(=O)c1sc(-c2ccccc2)cc1NC(=O)c1ccccc1	·	70	77	·	·
Cc1ccc(C(=O)NCC(=O)NCC(=O)OCc2ccc(Cl)cc2)cc1	·	102	90	·	·
CCOP(=O)(c1ccccc1)C1(O)CCCCC1 (centres undefined)	100	90	91	101	105
COc1nc(-c2ccccc2)ccc1-c1noc(-c2ccccc2)n1	72	95	96	93	102
CCN(CC)S(=O)(=O)c1cccc(-c2nnc(SCCCC(=O)c3ccc(F)cc3)o2)c1	37*	72	46	102	93
Cc1ccc(NC2=C/C(=N\S(=O)(=O)c3cccs3)c3ccccc3C2=O)c(C)c1	2.0*	1.3*	1.5*	2.9*	2.2*
O=C(CN1CCC(NC(=O)Cc2ccccc2)CC1)Nc1cccc2ccccc12	·	92	104	·	·
CCn1c2ccccc2c2cc(NC(=O)c3ccccc3[N+](=O)[O-])ccc21	·	91	76	·	·
COc1ccc(CCC(=O)Nc2cc(Cl)ccc2OC)cc1	24*	69	69	82	91
N#Cc1ccc(C(=O)Nc2cccc3ncccc23)c(F)c1	·	92	90	·	·
COCCNC(=O)CSC1=N/C(=C/c2ccc(Cl)c(Cl)c2)C(=O)N1c1ccccc1F	·	66	68	·	·
O=C(N/N=C/C=C\c1ccccc1[N+](=O)[O-])c1cc(-c2ccc3ccccc3c2)n[nH]1	·	5	4.7*	·	·
COc1ccc(S(=O)(=O)N(C)CC(=O)NCc2ccco2)cc1	82	92	95	102	98
O=C(CCSCc1ccc(Cl)cc1)NC1CCCC1	·	91	95	·	·
Cc1ccc(S(=O)(=O)N2CCC(C(=O)NCc3ccncc3)CC2)cc1	95	108	104	97	101
CCOC(=O)c1c(C)c(C(=O)Nc2cc(OC)ccc2OC)c(C)n1CC	95	31	30	55	58
SMILES	H69AR inhibit	PTEN del growth	bCat KO growth	HUVEC inhibit	Lung fibro prol
O=c1cc(-c2ccccc2)[nH]n1-c1nc2ccccc2[nH]1	·	8	4.5*	54	27*
Cc1cccc(NC2=Nc3ccccc3N3C2=Nc2c(c(C)nn2-c2ccccc2)C3c2ccc(O)c(O)c2)c1 (centres undefined)	1.1*	1.1*	2.3*	41	45*
c1ccc(-c2cc(-c3nn4c(-c5ccco5)nnc4s3)c3ccccc3n2)cc1	27*	96	94	64	51
COC(=O)c1cc(=O)n(Cc2ccc3c(c2)OCO3)c(=Nc2ccccc2)s1	12*	15	21	54	89
COc1ccc(N/N=C(\C#N)C(N)=O)cc1	·	99	96	·	·
CC1CCN(C2=NC(=O)/C(=C/c3cn(-c4ccccc4)nc3-c3cccc(S(=O)(=O)N(C)C)c3)S2)CC1	·	86	85	·	·
NC(=S)N/N=C\c1ccc(-c2cccc(Cl)c2Cl)o1	45	63	55	22*	68
CNc1ccc(/C=C/C(=O)c2cccc3ccccc23)cc1[N+](=O)[O-]	·	5	5.3*	·	·
CCc1nc(SCCO)c2oc3ccccc3c2n1	90	87	97	89	91
O=Cc1cn(CC(=O)N2CCCc3ccccc32)c2ccccc12	35*	86	87	93	96
CC(C)(C)C1CCc2c(sc(NC(=O)c3cccs3)c2C(N)=O)C1 (centres undefined)	34*	62	68	88	23*
Cc1ccc(NC(=O)CSc2nc(-c3ccco3)cc(C(F)(F)F)n2)cc1C	22*	26	29	48	72
COc1ccc2nc(N=Nc3c(O)ccc4ccccc34)sc2c1	·	7	5.3*	·	·
O=Cc1ccccc1Oc1ccccc1	·	93	91	·	·
COc1ccc(NC(=O)c2nc[nH]c2C(=O)Nc2ccccc2C)cc1	20*	16	17	53	66
CN1C(=O)C(O)(CC(=O)c2ccccc2O)c2cc(Br)ccc21 (centres undefined)	20*	22	30	55	77
COc1ccc(Cl)cc1N(CC(=O)Nc1ccc2c(c1)OCCO2)S(C)(=O)=O	63	95	95	76	92
COCCNC(=O)c1ccc2c(c1)NC(=O)CS2	92	87	93	93	96
COc1ccc(C)cc1Nc1cc(C)nc2nc(C)nn12	25*	56	58	77	89
CCCC(=Nc1ccc(N)cc1)C1=C(O)C(C(=O)OC)C(C)(C)CC1=O (centres undefined)	20*	96	104	88	100
CC(Oc1ccc(Cl)cc1Cl)c1nc(-c2ccc(NC(=O)c3ccncc3)cc2)no1 (centres undefined)	25*	15	12	50	82
COc1ccc(N2C(=O)CC(Sc3ncn[nH]3)C2=O)c(OC)c1 (centres undefined)	1.6*	105	94	89	87
Cc1ccc(Cl)cc1NC(=O)c1cnn2c1NC(c1ccco1)CC2C(F)(F)F (centres undefined)	78	69	68	101	99
Cc1ccc(C(=O)N2CCC(C)CC2)cc1C	87	86	85	100	113
CCOc1ccc(N(CC(=O)Nc2ccc(C)c(C)c2)S(=O)(=O)c2c(C)noc2C)cc1	48	27	29	67	90
CCSc1nnc(NC(=O)NC(C)(C(F)(F)F)C(F)(F)F)s1	·	84	86	·	·
Cc1ccc(-n2c(-c3ccco3)nc3nc4ccccc4nc32)cc1	·	97	97	·	·
Fc1cccc(Nc2ncnc3c2cnn3-c2ccccc2)c1	14*	·	·	76	86
